Screening results: PubChem, Johns Hopkins Ion Channel Center
MrgX1 allo act: positive allosteric modulators of MrgX1, primary screen, HEK293 cells, Fluo-4 calcium flux; Mas-related G-protein coupled receptor member X1 (Homo sapiens), Q96LB2; FDSS; hits give high values; B-score at 10 µM; actives 0.63% (n = 310,000); AID 588675, 2011;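 active means plate-corrected calcium response at least 3 library SD above typical, normal starting fluorescence, not activating the receptor alone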;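 further: compound read alongside a low EC10 to EC30 dose of BAM8-22 agonist; peak minus trough fluorescence over baseline measured at the second addition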
Target sequence (Q96LB2 whole entry, looked up): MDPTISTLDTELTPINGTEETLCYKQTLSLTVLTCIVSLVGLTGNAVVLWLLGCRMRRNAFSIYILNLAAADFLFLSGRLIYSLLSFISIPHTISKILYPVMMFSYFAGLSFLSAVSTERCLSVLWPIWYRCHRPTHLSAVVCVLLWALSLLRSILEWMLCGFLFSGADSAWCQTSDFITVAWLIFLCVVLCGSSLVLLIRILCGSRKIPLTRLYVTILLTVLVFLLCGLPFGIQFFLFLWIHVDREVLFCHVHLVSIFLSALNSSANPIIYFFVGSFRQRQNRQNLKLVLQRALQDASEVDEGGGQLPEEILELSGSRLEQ
RGS4 block: RGS4 inhibitors, primary screen, cell-based, HEK293 M3R inducible RGS4, calcium flux; Regulator of G-protein signaling 4 (Homo sapiens), P49798; Fluo-4 calcium flux; hits give high values; triggered by carbachol at its EC20; B-score at 10 µM; actives 0.45% (n = 310,000);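 active means B-score, a plate-corrected calcium signal, over three deviations above library mean, with baseline fluorescence within five deviations of library mean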;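 further: RGS4 expression induced by doxycycline in cells with stable M3 receptor; B-score is computed from the integrated fluorescence ratio over baseline after carbachol; higher B-score means a larger calcium signal and so more RGS4 inhibition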
Target sequence (P49798 whole entry, looked up): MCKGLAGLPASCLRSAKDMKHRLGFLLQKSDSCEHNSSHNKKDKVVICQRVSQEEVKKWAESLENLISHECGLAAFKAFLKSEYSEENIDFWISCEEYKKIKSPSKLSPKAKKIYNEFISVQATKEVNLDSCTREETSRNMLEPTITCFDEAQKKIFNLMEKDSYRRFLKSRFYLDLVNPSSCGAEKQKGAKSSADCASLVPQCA
RGS4 pot: RGS4 potentiators or activators, primary screen, cell-based, HEK293 M3R inducible RGS4, calcium flux; actives 0.92% (n = 310,000); B-score at 10 µM; carbachol calcium flux Fluo4; hits give low values;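 active means B-score of the integrated calcium signal more than 4 SD below the library mean, with starting fluorescence not abnormally high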;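 further: negative B-score means reduced calcium response which marks RGS4 activation or potentiation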
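Also added: carbachol at ECmax as muscarinic agonist stimulus; Assay system: HEK293 cells with stable M3R and inducible RGS4; Timing: overnight RGS4 induction, 30 min dye load 37 °C, 20 min compound RT; Measured by: Fluo4-AM (2 µM) calcium-flux fluorescence, kinetic read.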
MrgX1 ag: agonists of human MrgX1 receptor, primary screen, HEK293 cells, Fluo-4 calcium flux; Mas-related G-protein coupled receptor member X1 (Homo sapiens), Q96LB2; Fluo-4 calcium fluorescence, agonist mode; hits give high values; B-score at 10 µM; actives 0.44% (n = 310,000);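 active means calcium response B-score plate-corrected fluorescence ratio at least 3 library SD, with starting fluorescence B-score inside 5 SD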
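Material – MrgX1-expressing HEK293 cells · Input – 15,000 cells seeded per well · Dosing – compound as first of three additions · Times – overnight seeding, then 1 h dark dye loading · Measured by – kinetic Fluo-4 NW fluorescence of intracellular calcium · Read-out – B-scored fluorescence response ratio · Benchmarks – positive and negative control wells on each plate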
MrgX1 antag: antagonists of human MrgX1 receptor, primary screen, HEK293 cells, Fluo-4 calcium flux. Mas-related G-protein coupled receptor member X1 (Homo sapiens), Q96LB2. BAM8-22 antagonism; hits give low values. B-score at 10 µM. actives 1.3% (n = 310,000). AID 588676, 2011;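 active means calcium-response B-score plate-corrected more than 3 library SD below zero, starting fluorescence within 5 deviations, no agonist response on first addition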;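 further: peak minus trough fluorescence over baseline after final BAM8-22 challenge near maximal dose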
MrgX1 PAM conf: MrgX1 positive allosteric modulators, duplicate retest, confirmation, HEK293 cells, Fluo-4 calcium flux; shares compounds with MrgX1 allo act; Fluo-4 calcium fluorescence, FDSS; activation (ratio percentage), % at 10 µM; actives 13% (n = 1,200); AID 602413, 2012;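 active means ratio at least 3 SD above the weak peptide control, stable starting fluorescence, no direct agonism earlier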;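 further: compound followed by low BAM8-22 agonist challenge near EC20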
HEK293 Ca flux: nonspecific calcium signal in parental HEK293, confirmation, counter-screen for MrgX1 antagonist project, parental HEK293 cells, Fluo-4 calcium flux | actives 2% (n = 4,000) | Fluo-4 calcium fluorescence, FDSS | fluorescence ratio F(max-min)/F0 at 10 µM | shares compounds with MrgX1 antag | AID 624111, 2012;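 active means duplicate-averaged calcium fluorescence ratio at least three times the standard deviation of buffer wells, a nonspecific response in parental cells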
HEK293 Ca counter: calcium response in parental HEK293 cells, primary screen, counter-screen for MrgX1 allosteric activator project, cell-based, Fluo-4 calcium flux, duplicate; fluorescence ratio F(max-min)/F0 at 10 µM; Fluo-4 fluorescence ratio; hits give high values; shares compounds with MrgX1 antag; actives 0.4% (n = 4,000);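 active means calcium fluorescence ratio, averaged over duplicates, at least 3 SD of the buffer-well ratio, meaning a nonspecific response in receptor-free cells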;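 further: untransfected parental HEK293 lacking MrgX1 used as counterscreen for MrgX1 allosteric activators; fluorescence change taken during the second addition on a kinetic imager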
HEK293 Ca cntr2: calcium response in parental HEK293 cells, primary screen, counter-screen for MrgX1 agonist project, cell-based, Fluo-4 calcium flux, duplicate, agonist mode; fluorescence ratio F(max-min)/F0 at 10 µM; Fluo-4 calcium fluorescence (FDSS); hits give high values; actives 8.7% (n = 4,000); shares compounds with MrgX1 antag; AID 624115, 2012;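 active means calcium fluorescence ratio at least three times the spread of buffer wells, meaning a non-specific response in parental cells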
An asterisk follows results filed as active; i = inactive; . = no result shown. Sampled rows, rich in hits. Any-hit rate of the full collection: about 3.5%.

SMILES | MrgX1 allo act | RGS4 block | RGS4 pot | MrgX1 ag | MrgX1 antag | MrgX1 PAM conf | HEK293 Ca flux | HEK293 Ca counter | HEK293 Ca cntr2
O=C(COC(=O)C1CCCCC1C(=O)N1CCc2ccccc21)NCc1ccco1 (centres undefined) | i | i | i | i | i | . | . | . | .
COCCNC(=O)CN(C(=O)CCC(=O)Nc1nccs1)c1ccc2c(c1)OCO2 | 33* | i | i | i | i | i | i | i | i
Cn1c(CCN2CCN(c3ccccn3)CC2)nc2cc(NC(=O)COc3ccccc3)ccc21 | i | i | i | i | i | . | . | . | .
CN(C)CCCN(C(=O)c1ccco1)c1nc2ccc(Br)cc2s1 | 6.5* | i | i | i | i | i | i | i | i
COc1ccc(C(CNC(=O)c2cccc(S(=O)(=O)Nc3ccc(C)cc3)c2)N2CCOCC2)cc1 (centres undefined) | i | i | i | i | i | . | . | . | .
COc1ccc(CCNC(=O)C2Cc3ccccc3C(=O)O2)cc1 (centres undefined) | 14* | i | i | i | i | i | i | i | i
COc1cc(C)ccc1OCc1cc(C(=O)NCCN2CCOCC2)no1 | i | i | i | i | i | . | . | . | .
NC(=O)c1oc2ccccc2c1NC(=O)CN1CCCCC1 | 9.1* | i | i | i | i | 9.3%* | i | i | i
Cc1ccccc1Oc1ncnc2sccc12 | 8.4* | i | i | i | i | 11%* | i | i | i
CN(C)CCCNc1c2ccccc2nc2ccccc12 | i | i | i | i | i | . | . | . | .
CCCNC(=O)OCC12CC3CC(CC(C3)C1)C2 | 9.7* | i | i | i | i | i | i | i | i
Cc1cc2ccccc2nc1SCC(=O)N1c2ccccc2CC1C (centres undefined) | i | i | i | i | i | . | . | . | .
O=C(Nc1nccs1)c1csc2c1CCCC2 | 12* | i | i | i | i | i | i | i | i
O=C(c1ccc(C23CC4CC(CC(C4)C2)C3)o1)N1CCOCC1 | 11* | i | i | i | i | i | i | i | i
COCCN(C(=S)Nc1cc(C)cc(C)c1)C(C)c1ccco1 (centres undefined) | 8.2* | i | i | i | i | i | i | i | i
Cc1ccc(Nc2cc(-n3cccn3)ncn2)c(C)c1 | 14* | i | i | i | i | i | i | i | i
COc1ccc(-c2cc(=O)oc3c(C)c(O)ccc23)cc1 | i | i | i | i | i | . | . | . | .
O=C(CCC(=O)N1CCN(c2ccccc2F)CC1)c1ccc(F)cc1 | i | i | i | i | i | . | . | . | .
COc1ccc(S(=O)(=O)n2nc(OC(=O)c3ccccc3Br)cc2N)cc1 | 10* | i | i | i | i | 32%* | i | i | i
CN(C)/C=C/C(=O)c1ccc(Cl)c([N+](=O)[O-])c1 | i | i | i | i | i | . | . | . | .
C=CCc1c(C)nc(SC)nc1Nc1ccc(C(C)=O)cc1 | 7* | i | i | i | i | i | i | i | i
CC(=O)Nc1cccc(NC(=O)CSc2nnc3ccc(-c4cccnc4)nn23)c1 | i | i | i | i | i | . | . | . | .
CC(=O)CS(=O)(=O)c1ccc(Oc2ccc(S(=O)(=O)CC(C)=O)cc2)cc1 | i | i | i | i | i | . | . | . | .
O=C1c2ccccc2C(=O)C1c1ccc(O)cc1 | i | i | i | i | i | . | . | . | .
CC/C(=C\C(=O)c1cccnc1)Nc1ccc(C)c(C)c1 | 8.7* | i | i | i | i | i | i | i | i
SMILES | MrgX1 allo act | RGS4 block | RGS4 pot | MrgX1 ag | MrgX1 antag | MrgX1 PAM conf | HEK293 Ca flux | HEK293 Ca counter | HEK293 Ca cntr2
Cc1cccc(NC(=O)CNCC(=O)Nc2cccc(C)c2C)c1C | i | i | i | i | i | . | . | . | .
CCOC(=O)c1c(-c2cccs2)csc1N | 8.4* | i | i | i | i | i | i | i | i
COc1cc(NC(=O)C2COc3ccccc3O2)c(OC)cc1Cl (centres undefined) | i | i | i | i | i | . | . | . | .
COc1ccc(Cl)cc1NC(=O)C1COc2ccccc2O1 (centres undefined) | i | i | i | i | i | . | . | . | .
OCCn1c(-c2ccc(F)cc2)csc1=Nc1ccccc1 | 13* | i | i | i | i | i | i | i | i
COc1ccccc1NC(=S)N/N=C/c1cccc(C)c1 | i | i | i | i | i | . | . | . | .
C=CCSc1nc(Oc2ccccc2)c2sccc2n1 | i | i | i | i | i | . | . | . | .
Cc1ccc(C)c(S(=O)(=O)N2CCCC2CNC(=O)C(=O)NCCc2ccco2)c1 (centres undefined) | i | i | i | i | i | . | . | . | .
Cc1ccc(NC(=O)CNc2cccc(C)c2C)c(C)c1 | 16* | i | i | i | i | 9.1%* | i | i | i
C=CCNc1nc(SCC=C)nc2ccsc12 | 7.4* | i | i | i | i | i | i | i | i
CNS(=O)(=O)c1ccc(CCC(=O)N2CCN(c3ccccc3OC)CC2)cc1 | 11* | i | i | i | i | i | i | i | i
